The values below come from ChEMBL document CHEMBL1126033, “C-terminal modifications of nonpeptide renin inhibitors: improved oral bioavailability via modification of physicochemical properties” (J Med Chem, 1992).

A word on the logD: it is lipophilicity at a set pH, counting ionised and neutral species. A word on the Cmax: it is the peak of the concentration-time curve. What is called inhibition is the percentage by which the read-out fell short of the control. Broadly, the IC50 is the concentration that inhibits the measured activity by half. What is called bioavailability is the share of a dose that reaches the circulation, judged against a reference dose that is usually intravenous.

Tested on in one data set: not listed separately
Nature of the data set: Partition coefficient (logD7.4). As to conditions: octanol/water, pH 7.4.
With `CCCC[C@H](O[C@@H](Cc1ccccc1)C(=O)N1CCC(OCOC)CC1)C(=O)N[C@@H](CC1CCCCC1)[C@@H](O)C[C@H](C(=O)NCCCN1CCOCC1)C(C)C`, the logD came out at 4.3.
Compound `CCCC[C@H](O[C@@H](Cc1ccccc1)C(=O)N1CCC(OCOC)CC1)C(=O)N[C@@H](CC1CCCCC1)[C@@H](O)C[C@H](NC(=O)OCCN1CCOCC1)C(C)C` yielded a logD of 3.7.

Tested on in a further data set: not listed separately
As to the kind of experiment: Average peak plasma drug concentration after id dose of 10 mg/kg in ferrets(Plasma samples collected from portal blood). As to conditions: ferret, plasma (from portal blood).
`CCCC[C@H](O[C@@H](Cc1ccccc1)C(=O)N1CCC(OCOC)CC1)C(=O)N[C@@H](CC1CCCCC1)[C@@H](O)C[C@H](C(=O)NCCCN1CCOCC1)C(C)C` gave a Cmax of 6010 ng/mL.
Same read-out and setting: the figure for `CCCC[C@H](O[C@@H](Cc1ccccc1)C(=O)N1CCC(OCOC)CC1)C(=O)N[C@@H](CC1CCCCC1)[C@@H](O)C[C@H](NC(=O)OCCN1CCOCC1)C(C)C` is 5010 ng/mL.

A further data set addresses T1, Cathepsin D (Bos taurus) (UniProt P80209).
T1 sequence (whole entry): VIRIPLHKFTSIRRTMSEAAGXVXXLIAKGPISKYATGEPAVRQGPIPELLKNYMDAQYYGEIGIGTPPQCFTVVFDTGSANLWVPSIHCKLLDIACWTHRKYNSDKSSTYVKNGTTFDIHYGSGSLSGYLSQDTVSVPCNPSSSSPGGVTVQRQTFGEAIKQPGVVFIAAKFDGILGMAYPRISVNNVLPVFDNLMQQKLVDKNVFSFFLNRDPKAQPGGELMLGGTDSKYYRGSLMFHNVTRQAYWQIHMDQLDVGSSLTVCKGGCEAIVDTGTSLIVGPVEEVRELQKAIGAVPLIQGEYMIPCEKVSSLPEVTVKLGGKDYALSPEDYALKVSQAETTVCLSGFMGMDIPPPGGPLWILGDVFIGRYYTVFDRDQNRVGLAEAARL
As to the kind of experiment: Inhibitory activity against bovine cathepsin D at a concentration of 1 x 10e-5 M.
Details: not given
Turning to `CCCC[C@H](O[C@@H](Cc1ccccc1)C(=O)N1CCC(OCOC)CC1)C(=O)N[C@@H](CC1CCCCC1)[C@@H](O)C[C@H](C(=O)NCCCN1CCOCC1)C(C)C`, the inhibition worked out at 3%.

For the next data set, the target named is T2, Renin (Homo sapiens, UniProt P00797).
T2 sequence (P00797 whole entry): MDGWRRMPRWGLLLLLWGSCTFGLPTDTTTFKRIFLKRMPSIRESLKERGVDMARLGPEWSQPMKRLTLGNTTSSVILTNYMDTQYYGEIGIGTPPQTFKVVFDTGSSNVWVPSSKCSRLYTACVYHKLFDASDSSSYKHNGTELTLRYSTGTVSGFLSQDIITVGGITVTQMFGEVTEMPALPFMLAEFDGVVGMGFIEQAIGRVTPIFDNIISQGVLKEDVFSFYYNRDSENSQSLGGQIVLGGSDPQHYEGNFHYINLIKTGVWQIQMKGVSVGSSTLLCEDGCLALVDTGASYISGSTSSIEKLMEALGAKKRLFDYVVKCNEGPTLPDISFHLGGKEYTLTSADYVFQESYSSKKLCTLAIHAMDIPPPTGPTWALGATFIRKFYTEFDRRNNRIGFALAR
Assay: not given
Details: not given
Format: cell-free, Plasma.
The compound `CCCC[C@H](O[C@@H](Cc1ccccc1)C(=O)N1CCC(OCOC)CC1)C(=O)N[C@@H](CC1CCCCC1)[C@@H](O)C[C@H](C(=O)NCCCN1CCOCC1)C(C)C` displayed an IC50 of 2.8 nM.
`CCCC[C@H](O[C@@H](Cc1ccccc1)C(=O)N1CCC(OCOC)CC1)C(=O)N[C@@H](CC1CCCCC1)[C@@H](O)C[C@H](NC(=O)OCCN1CCOCC1)C(C)C` showed an IC50 of 7.5 nM.

The target in the next data set is Pepsin A (Sus scrofa) (UniProt P00791). Nature of the data set: Inhibitory activity against porcine pepsin at a concentration of 1 x 10e-5 M.
Sequence of Pepsin A (Sus scrofa) (P00791 60-385 limits assumed): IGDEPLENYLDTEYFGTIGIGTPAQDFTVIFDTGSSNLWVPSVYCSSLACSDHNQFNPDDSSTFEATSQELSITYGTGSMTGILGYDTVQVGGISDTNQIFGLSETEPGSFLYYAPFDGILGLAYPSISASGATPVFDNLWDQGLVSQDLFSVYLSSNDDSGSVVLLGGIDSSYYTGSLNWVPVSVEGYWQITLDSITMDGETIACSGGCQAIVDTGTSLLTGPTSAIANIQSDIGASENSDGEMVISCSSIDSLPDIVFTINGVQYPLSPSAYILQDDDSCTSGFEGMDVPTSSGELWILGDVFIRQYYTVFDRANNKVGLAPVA
Details: not given
Take `CCCC[C@H](O[C@@H](Cc1ccccc1)C(=O)N1CCC(OCOC)CC1)C(=O)N[C@@H](CC1CCCCC1)[C@@H](O)C[C@H](C(=O)NCCCN1CCOCC1)C(C)C`: the inhibition amounted to 13%.

Tested on in the next data set: not listed separately
Nature of the data set: Average peak plasma drug concentration after iv dose of 0.3 mg/kg in ferrets. Conditions: ferret, plasma.
The compound `CCCC[C@H](O[C@@H](Cc1ccccc1)C(=O)N1CCC(OCOC)CC1)C(=O)N[C@@H](CC1CCCCC1)[C@@H](O)C[C@H](C(=O)NCCCN1CCOCC1)C(C)C` registered a Cmax of 2110 ng/mL.
Compound `CCCC[C@H](O[C@@H](Cc1ccccc1)C(=O)N1CCC(OCOC)CC1)C(=O)N[C@@H](CC1CCCCC1)[C@@H](O)C[C@H](NC(=O)OCCN1CCOCC1)C(C)C` yielded a Cmax of 920 ng/mL.

For another data set, the target named is T2, Renin. Nature of the data set: In vitro activity against human renin (pH 6.0).
Details: not given
`CCCC[C@H](O[C@@H](Cc1ccccc1)C(=O)N1CCC(OCOC)CC1)C(=O)N[C@@H](CC1CCCCC1)[C@@H](O)C[C@H](C(=O)NCCCN1CCOCC1)C(C)C` came in with an IC50 of 2.4 nM.

Tested on in the next data set: not listed separately
Nature of the data set: Partition coefficient (logD6.5). Conditions: octanol/water, pH 6.5.
The compound `CCCC[C@H](O[C@@H](Cc1ccccc1)C(=O)N1CCC(OCOC)CC1)C(=O)N[C@@H](CC1CCCCC1)[C@@H](O)C[C@H](C(=O)NCCCN1CCOCC1)C(C)C` registered a logD of 3.3.
The same measure, in the same setting: the figure for `CCCC[C@H](O[C@@H](Cc1ccccc1)C(=O)N1CCC(OCOC)CC1)C(=O)N[C@@H](CC1CCCCC1)[C@@H](O)C[C@H](NC(=O)OCCN1CCOCC1)C(C)C` is 3.6.

A further data set deals with Cathepsin D (Homo sapiens) (UniProt P07339). As to the kind of experiment: Inhibitory activity against human cathepsin D at a concentration of 1 x 10e-5 M.
Sequence of Cathepsin D (Homo sapiens) (P07339 65-162 limits assumed): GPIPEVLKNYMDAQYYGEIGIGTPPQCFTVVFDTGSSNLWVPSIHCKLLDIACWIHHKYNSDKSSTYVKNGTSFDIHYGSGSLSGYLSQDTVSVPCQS
Sequence of Cathepsin D (Homo sapiens) (P07339 169-412 limits assumed): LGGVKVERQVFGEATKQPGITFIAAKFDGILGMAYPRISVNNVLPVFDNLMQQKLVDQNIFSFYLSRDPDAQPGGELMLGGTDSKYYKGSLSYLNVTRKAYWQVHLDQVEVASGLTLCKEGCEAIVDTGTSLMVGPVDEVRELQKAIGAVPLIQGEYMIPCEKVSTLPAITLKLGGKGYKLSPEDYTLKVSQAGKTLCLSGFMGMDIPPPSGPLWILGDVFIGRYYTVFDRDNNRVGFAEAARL
Details: not given
The gist of the method:
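Human spleen cathepsin D, purified by hemoglobin affinity chromatography and assayed with hemoglobin substrate.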
As to `CCCC[C@H](O[C@@H](Cc1ccccc1)C(=O)N1CCC(OCOC)CC1)C(=O)N[C@@H](CC1CCCCC1)[C@@H](O)C[C@H](C(=O)NCCCN1CCOCC1)C(C)C`, the inhibition is 6%.

The target of the next data set is T3, Gastricsin (Homo sapiens) (UniProt P20142).
T3 sequence (whole entry): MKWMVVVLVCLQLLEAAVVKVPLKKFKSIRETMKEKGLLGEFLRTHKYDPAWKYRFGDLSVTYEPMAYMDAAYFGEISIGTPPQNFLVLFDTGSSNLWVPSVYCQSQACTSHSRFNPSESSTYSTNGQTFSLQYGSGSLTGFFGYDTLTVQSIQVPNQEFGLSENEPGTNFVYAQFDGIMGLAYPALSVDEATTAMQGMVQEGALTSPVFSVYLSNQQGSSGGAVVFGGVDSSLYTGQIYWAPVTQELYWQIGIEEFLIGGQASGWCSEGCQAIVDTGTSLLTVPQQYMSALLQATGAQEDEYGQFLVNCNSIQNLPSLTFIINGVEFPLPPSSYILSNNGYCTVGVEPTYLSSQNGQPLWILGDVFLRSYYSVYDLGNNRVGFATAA
As to the kind of experiment: Inhibitory activity against human Gastricsin at a concentration of 1 x 10e-5 M.
Details: not given
For `CCCC[C@H](O[C@@H](Cc1ccccc1)C(=O)N1CCC(OCOC)CC1)C(=O)N[C@@H](CC1CCCCC1)[C@@H](O)C[C@H](C(=O)NCCCN1CCOCC1)C(C)C`, the inhibition stood at 11%.

The subject of the next data set is Mustela putorius furo. As to the kind of experiment: Average area under curve value dosed at 10 mg/kg, id in ferrets. As to conditions: ferret, in vivo, other. It counts as ADME, organism-based. On the set-up: dose 10 mg/kg, route intraduodenal. The gist of the method: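 Fasted male Fitch ferrets (0.4–1.2 kg) under Inactin anesthesia (100–120 mg/kg ip), catheterized in carotid artery, jugular vein, portal vein and trachea. Single 10 mg/kg intraduodenal dose of HCl salt solution. 6 portal and 7 arterial samples taken over 180 min. Plasma drug measured by renin-inhibition bioassay with serial dilution and acetonitrile precipitation. AUC by trapezoidal integration; peak is the mean of each animal's maximum.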
In the case of `CCCC[C@H](O[C@@H](Cc1ccccc1)C(=O)N1CCC(OCOC)CC1)C(=O)N[C@@H](CC1CCCCC1)[C@@H](O)C[C@H](C(=O)NCCCN1CCOCC1)C(C)C`, the “Avg AUC,” value came out at 391 µg/min/mL.
The same measure, in the same setting: as for `CCCC[C@H](O[C@@H](Cc1ccccc1)C(=O)N1CCC(OCOC)CC1)C(=O)N[C@@H](CC1CCCCC1)[C@@H](O)C[C@H](NC(=O)OCCN1CCOCC1)C(C)C`, the figure is 363 µg/min/mL.

Another data set addresses T4, Cathepsin G (Homo sapiens) (UniProt P08311).
T4 sequence (whole entry): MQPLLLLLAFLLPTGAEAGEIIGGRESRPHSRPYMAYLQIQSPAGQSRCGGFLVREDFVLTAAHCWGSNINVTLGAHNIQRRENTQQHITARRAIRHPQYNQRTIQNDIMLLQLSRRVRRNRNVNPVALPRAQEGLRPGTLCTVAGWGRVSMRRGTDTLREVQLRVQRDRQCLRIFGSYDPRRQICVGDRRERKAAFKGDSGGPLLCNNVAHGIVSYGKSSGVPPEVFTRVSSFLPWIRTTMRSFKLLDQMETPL
Nature of the data set: Inhibitory activity against human cathepsin G at a concentration of 1 x 10e-5 M.
Details: not given
The method in brief: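 Human leukocyte cathepsin G, assayed with N-succinyl-Ala-Ala-Pro-Phe-4-nitroanilide substrate.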
Turning to `CCCC[C@H](O[C@@H](Cc1ccccc1)C(=O)N1CCC(OCOC)CC1)C(=O)N[C@@H](CC1CCCCC1)[C@@H](O)C[C@H](C(=O)NCCCN1CCOCC1)C(C)C`, the inhibition stood at 0%.

Tested on in the next data set: not listed separately
As to the kind of experiment: Bioavailability in ferret. Conditions: in vivo.
Regarding `CCCC[C@H](O[C@@H](Cc1ccccc1)C(=O)N1CCC(OCOC)CC1)C(=O)N[C@@H](CC1CCCCC1)[C@@H](O)C[C@H](C(=O)NCCCN1CCOCC1)C(C)C`, the bioavailability is 28%.
Same read-out and setting: as for `CCCC[C@H](O[C@@H](Cc1ccccc1)C(=O)N1CCC(OCOC)CC1)C(=O)N[C@@H](CC1CCCCC1)[C@@H](O)C[C@H](NC(=O)OCCN1CCOCC1)C(C)C`, the figure is 70%.

Tested on in a further data set: not listed separately
As to the kind of experiment: Average peak plasma drug concentration after id dose of 10 mg/kg in ferrets(Plasma samples collected from arterial blood). As to conditions: ferret, plasma (from arterial blood).
For the compound `CCCC[C@H](O[C@@H](Cc1ccccc1)C(=O)N1CCC(OCOC)CC1)C(=O)N[C@@H](CC1CCCCC1)[C@@H](O)C[C@H](C(=O)NCCCN1CCOCC1)C(C)C`, the highest level (Cmax) was 4830 ng/mL.
`CCCC[C@H](O[C@@H](Cc1ccccc1)C(=O)N1CCC(OCOC)CC1)C(=O)N[C@@H](CC1CCCCC1)[C@@H](O)C[C@H](NC(=O)OCCN1CCOCC1)C(C)C` showed a Cmax of 2840 ng/mL.

The subject of another data set is Mustela putorius furo. Nature of the data set: Average area under curve value dosed at 0.3 mg/kg, iv in ferrets. As to conditions: ferret, in vivo.
`CCCC[C@H](O[C@@H](Cc1ccccc1)C(=O)N1CCC(OCOC)CC1)C(=O)N[C@@H](CC1CCCCC1)[C@@H](O)C[C@H](C(=O)NCCCN1CCOCC1)C(C)C` had an Average AUC of 588 ng·h/mL.
In the case of `CCCC[C@H](O[C@@H](Cc1ccccc1)C(=O)N1CCC(OCOC)CC1)C(=O)N[C@@H](CC1CCCCC1)[C@@H](O)C[C@H](NC(=O)OCCN1CCOCC1)C(C)C`, the Average AUC turned out to be 258 ng·h/mL.

Tested on in another data set: not listed separately
As to the kind of experiment: Inhibitory activity against monkey plasma at pH 7.4. Conditions: Cercopithecidae.
Compound `CCCC[C@H](O[C@@H](Cc1ccccc1)C(=O)N1CCC(OCOC)CC1)C(=O)N[C@@H](CC1CCCCC1)[C@@H](O)C[C@H](C(=O)NCCCN1CCOCC1)C(C)C` gave an IC50 of 1.5 nM.

Tested on in a further data set: not listed separately
As to the kind of experiment: Bioavailability in monkey (i.d. dosing). Format: ADME, organism-based. As to conditions: cercopithecidae, in vivo. The gist of the method:
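Male cynomolgus monkeys (3–5 kg) salt-depleted with furosemide 5 mg/kg po on days 7 and 1 plus a low-salt diet. Fasted, pentobarbital anesthesia. Intraduodenal dose of 10 mg/kg as HCl salt solution. Portal and systemic plasma drug levels measured by bioassay. Bioavailability = dose-normalized AUCid/AUCiv ×100 (trapezoidal integration; iv fit biexponential), mean ± SEM.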
`COc1ccc(C[C@H](NC(=O)CC(C)(C)N)C(=O)N[C@@H](Cc2cnc[nH]2)C(=O)N[C@@H](CC2CCCCC2)[C@@H](O)[C@@H](O)CC(C)C)cc1` displayed a bioavailability of 1.7%.

The same data set, now with this note: primates, in vivo.
Regarding `CCCC[C@H](O[C@@H](Cc1ccccc1)C(=O)N1CCC(OCOC)CC1)C(=O)N[C@@H](CC1CCCCC1)[C@@H](O)C[C@H](C(=O)NCCCN1CCOCC1)C(C)C`, the bioavailability stood at 16%.
